Reference: PMC2887662 (Journal of medicinal chemistry, 2010)
“Also recorded” adds a separate entry of the source. Each block holds one compound with its values, some of them ahead of it.

Tests used:
[1] = system: panel of six different human tumor cell lines; experiment: Antiproliferative activity, panel of six cell lines; assay type: cell-based; details: for IC50: Homo sapiens, read-out: IC50 values, range against the cell lines; for antiproliferative activity (in words): six human tumor cell lines
In short: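 Cells in RPMI-1640 (Jurkat, HL-60, K562) or DMEM (MCF7, A549, HeLa) with 10% FBS and penicillin/streptomycin. 8 × 10^3 cells/well were preincubated 18 h, then exposed to a range of test compound concentrations in complete medium for 72 h at 37 °C, 5% CO2. Viability was read by MTT.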

[2] = system: HeLa cells; experiment: Flow cytometric cell cycle analysis, HeLa; assay type: cell-based, human; details: for G2/M cell population: 30 nM, 48 h, control 12%; for cell cycle effect in HeLa: 7 to 250 nM, 24 h
[3] = system: Jurkat cells; experiment: Flow cytometric cell cycle analysis, Jurkat; assay type: cell-based, human
[4] = system: Jurkat cells; experiment: Annexin-V/PI apoptosis assay; assay type: cell-based, human; details: 50 nM, 24-72 h
In short: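 After treatment for different times, Jurkat cells are co-stained with annexin-V-FITC (per the kit instructions) and PI. They are analysed by flow cytometry with excitation at 488 nm and emission filters at 525 nm (FITC, green) and 585 nm (PI, red). Externalised phosphatidylserine is scored as annexin-V positive cells.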

[5] = system: Jurkat cells; experiment: Mitochondrial membrane potential; assay type: cell-based, human; details: 50 nM
In short: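 Mitochondrial potential is probed with the lipophilic cation JC-1. After different treatment times, cells are pelleted and resuspended in HBSS containing 1 µM JC-1, held for 10 min at 37 °C, then spun and resuspended in HBSS. Polarised mitochondria form aggregates with shifted emission. On depolarisation, JC-1 monomers emit at 530 nm.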

[6] = system: Jurkat cells; experiment: Mitochondrial ROS production; assay type: cell-based, human; details: up to 72 h, HE and H2DCFDA
In short: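 After different treatment times, cells are pelleted and resuspended in HBSS containing hydroethidine (2.5 µM) or H2DCFDA (0.1 µM). They are incubated for 30 min at 37 °C, spun and resuspended in HBSS. Fluorescence is recorded directly by flow cytometry, with excitation at 488 nm and emission at 585 nm (ethidium, from superoxide) or 530 nm (DCF, from peroxides).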

[7] = system: caspase-3 in Jurkat cells; experiment: Caspase-3 activation by flow cytometry; assay type: cell-based, human; details: 50 nM, 24, 48, 72 h
In short: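 After different incubation times with test compound, cells are pelleted and fixed in Cytofix buffer for 20 min, then washed with Perm/Wash. They are stained for 30 min with a FITC-conjugated antibody against the human active caspase-3 fragment, washed and analysed by flow cytometry. Results are given as percentage of caspase-3 active fragment positive cells.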

[8] = system: PARP and Bcl-2 in Jurkat cells; experiment: Western blot for PARP cleavage and Bcl-2 expression; assay type: cell-based, human; details: 50 nM; for PARP cleavage: 24 h
In short: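 Jurkat cells were treated with test compound for varying times, washed in cold PBS and lysed on ice for 30 min. Lysates were spun at 15000g, 4 °C, 10 min, and protein was measured by BCA. 20 µg protein per lane was run on 7.5–15% SDS–PAGE and blotted to PVDF. Blots were probed with rabbit anti-Bcl-2 or anti-PARP (1:1000, 2 h, RT), then HRP secondary, and developed by ECL. Blots were stripped and reprobed for β-actin as loading control.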

[9] = system: HUVECs expressing GFP; experiment: Endothelial cell shape change assay; assay type: cell-based, human; details: 30 min after drug addition
In short: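 GFP-expressing HUVECs were grown in EGM-2 with endothelial cell growth supplement and seeded on collagen-coated slides 1 day before assay. Morphology and GFP fluorescence were imaged by confocal microscopy before and at several times after test compound addition. The GFP-positive cell area was quantified by image analysis.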

[10] = system: chick aortic vascular sprouts; experiment: Chick aortic ring assay; assay type: cell-based; details: 30 min incubation
In short: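 Aortic arches from day 14 chick embryos were cut into cross-sectional slices and embedded in Matrigel with complete medium. Endothelial sprouts or channels formed over 24–48 h. Various concentrations of test compound were then added, and vascular channels were photographed before and 30 min after addition.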

Compound: COc1ccc(/C=C\c2cc(OC)c(OC)c(OC)c2)cc1O [CA-4, combretastatin A-4, reference compound]
- IC50 [1]: 4 to 370 nM

Compound: COc1cc(-n2ncnc2-c2ccccc2)cc(OC)c1OC [Compound 4a]
- antiproliferative activity (in words) [1]: did not yield active compounds

Compound: COc1cc(-n2ncnc2-c2ccc(F)cc2)cc(OC)c1OC [Compound 4b]
- antiproliferative activity (in words) [1]: did not yield active compounds

Compound: COc1cc(-n2ncnc2-c2cccc(F)c2)cc(OC)c1OC [Compound 4c]
- antiproliferative activity (in words) [1]: did not yield active compounds

Compound: COc1cc(-n2ncnc2-c2ccc(Cl)cc2)cc(OC)c1OC [Compound 4d]
- antiproliferative activity (in words) [1]: did not yield active compounds

Compound: COc1cc(-n2ncnc2-c2ccc(Cl)c(Cl)c2)cc(OC)c1OC [Compound 4f]
- antiproliferative activity (in words) [1]: did not yield active compounds

Compound: COc1cccc(-c2ncnn2-c2cc(OC)c(OC)c(OC)c2)c1 [Compound 4i]
- antiproliferative activity (in words) [1]: dramatic drop of potency; also recorded: inactivity

Compound: COc1ccccc1-c1ncnn1-c1cc(OC)c(OC)c(OC)c1 [Compound 4j]
- antiproliferative activity (in words) [1]: dramatic drop of potency

Compound: CCOc1ccc(-c2ncnn2-c2cc(OC)c(OC)c(OC)c2)cc1 [Compound 4l, 1-(3,4,5-Trimethoxyphenyl)-5-(4-ethoxyphenyl)-1H-1,2,4-triazole]
- G2/M cell population [2]: over 70%
- cell cycle effect in HeLa [2]: clear G2/M arrest pattern in a concentration-dependent manner
- cell cycle effect in Jurkat [3]: significant block in the G2/M phase
- induction of apoptosis (annexin-V positive cells) [4]: significant induction of apoptotic cells after 24 h
- mitochondrial transmembrane potential (JC-1) [5]: depolarization of the mitochondrial membrane potential
- ROS production [6]: induced the production of large amounts of ROS
- caspase-3 activation [7]: activation of caspase-3 in a time-dependent manner
- Bcl-2 expression [8]: decreased expression of Bcl-2
- PARP cleavage [8]: extensive formation of the typical 89 kDa fragment of PARP
- lowest concentration causing HUVEC retraction and membrane blebs [9]: 0.5 µM
- effect on vascular sprouts from chick aortic ring [10]: disrupted formation of vascular sprouts

Compound: CCOc1cccc(-c2ncnn2-c2cc(OC)c(OC)c(OC)c2)c1 [Compound 4m]
- antiproliferative activity (in words) [1]: inactivity

- IC50 [1]: 3 to 20 nM
Compound: CCOc1ccc(-c2ncnn2-c2cc(OC)c(OC)c(OC)c2)cc1Cl [Compound 4o, 5-(3-Chloro-4-ethoxyphenyl)-1-(3,4,5-trimethoxyphenyl)-1H-1,2,4-triazole]
- G2/M cell population [2]: over 70%
- cell cycle effect in HeLa [2]: clear G2/M arrest pattern in a concentration-dependent manner
- cell cycle effect in Jurkat [3]: significant block in the G2/M phase
- induction of apoptosis (annexin-V positive cells) [4]: significant induction of apoptotic cells after 24 h
- mitochondrial transmembrane potential (JC-1) [5]: depolarization of the mitochondrial membrane potential
- ROS production [6]: induced the production of large amounts of ROS
- caspase-3 activation [7]: activation of caspase-3 in a time-dependent manner
- Bcl-2 expression [8]: decreased expression of Bcl-2
- PARP cleavage [8]: extensive formation of the typical 89 kDa fragment of PARP

Compound: COc1cc(-n2ncnc2-c2cccc([N+](=O)[O-])c2)cc(OC)c1OC [Compound 4r]
- antiproliferative activity (in words) [1]: did not yield active compounds
